Measurements from ChEMBL document CHEMBL1221275 (Bioorg Med Chem, 2010).

Assays:
MT4 = test: Cytotoxicity against human MT4 cells after 4 days; type: cell-based; conditions: MT4, 96 h
Summary of the method: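 Mock-infected MT-4 cells were used. IC50 is the concentration giving 50% inhibition of cell growth. Values are averages of at least two separate experiments.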

[1] = Therapeutic index, ratio of IC50 for human MT4 cells to EC50 for HIV1 NL4-3; type: cell-based; conditions: read-out: TI
Summary of the method: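 TI was calculated as IC50 (growth inhibition of mock-infected MT-4 cells) divided by EC50 (inhibition of HIV-1 NL4-3 replication in MT-4 cells). Both inputs are averages of at least two separate experiments.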

[2] = system: Human immunodeficiency virus 1; test: Antiviral activity against HIV1 NL4-3 infected in human MT4 cells assessed as inhibition of viral replication after 4 days by p24 antigen based ELISA assay; type: functional, organism-based; conditions: Human immunodeficiency virus 1, NL4-3, MT4, 96 h

Structure (SMILES)	EC50 [2]	IC50 (MT4)	selectivity ratio [1]
Cc1cn([C@H]2C[C@H](N=[N+]=[N-])[C@@H](CO)O2)c(=O)[nH]c1=O [ZIDOVUDINE]		> 37400 nM	
C=C(C)[C@@H]1CC[C@]2(C(=O)O)CC[C@]3(C)[C@H](CC[C@@H]4[C@@]5(C)CC[C@H](OC(=O)CC(C)(C)C(=O)O)C(C)(C)[C@@H]5CC[C@]43C)[C@@H]12 [BEVIRIMAT]	96 nM	> 5000 nM	> 52
C=C(C)[C@@H]1CC[C@]2(COC(=O)CC(C)(C)CC(=O)OC[C@H]3O[C@@H](n4cc(C)c(=O)[nH]c4=O)C[C@@H]3N=[N+]=[N-])CC[C@]3(C)[C@H](CC[C@@H]4[C@@]5(C)CC[C@H](OC(=O)CC(C)(C)CC(=O)O)C(C)(C)[C@@H]5CC[C@]43C)[C@@H]12	180 nM	7700 nM	43
Cc1cn([C@H]2C[C@H](N=[N+]=[N-])[C@@H](COC(=O)CC(C)(C)C(=O)OC[C@]34CC[C@@H](C(C)C)[C@@H]3[C@H]3CC[C@@H]5[C@@]6(C)CC[C@H](OC(=O)CCCC(=O)O)C(C)(C)[C@@H]6CC[C@@]5(C)[C@]3(C)CC4)O2)c(=O)[nH]c1=O	73 nM	8000 nM	110
C=C(C)[C@@H]1CC[C@]2(COC(=O)CCCC(=O)OC[C@H]3O[C@@H](n4cc(C)c(=O)[nH]c4=O)C[C@@H]3N=[N+]=[N-])CC[C@]3(C)[C@H](CC[C@@H]4[C@@]5(C)CC[C@H](OC(=O)CC(C)(C)C(=O)O)C(C)(C)[C@@H]5CC[C@]43C)[C@@H]12	60 nM	8700 nM	145
C=C(C)[C@@H]1CC[C@]2(COC(=O)CCCC(=O)O)CC[C@]3(C)[C@H](CC[C@@H]4[C@@]5(C)CC[C@H](OC(=O)CC(C)(C)C(=O)O)C(C)(C)[C@@H]5CC[C@]43C)[C@@H]12	310 nM	> 46600 nM	> 47
Cc1cn([C@H]2C[C@H](N=[N+]=[N-])[C@@H](COC(=O)C(C)(C)CC(=O)OC[C@]34CC[C@@H](C(C)C)[C@@H]3[C@H]3CC[C@@H]5[C@@]6(C)CC[C@H](OC(=O)CC(C)(C)C(=O)O)C(C)(C)[C@@H]6CC[C@@]5(C)[C@]3(C)CC4)O2)c(=O)[nH]c1=O	87 nM	9000 nM	103
C=C(C)[C@@H]1CC[C@]2(COC(=O)C(C)(C)CC(=O)OC[C@H]3O[C@@H](n4cc(C)c(=O)[nH]c4=O)C[C@@H]3N=[N+]=[N-])CC[C@]3(C)[C@H](CC[C@@H]4[C@@]5(C)CC[C@H](OC(=O)CC(C)(C)C(=O)O)C(C)(C)[C@@H]5CC[C@]43C)[C@@H]12	40 nM	5400 nM	135
C=C(C)[C@@H]1CC[C@]2(COC(=O)CCC(=O)O)CC[C@]3(C)[C@H](CC[C@@H]4[C@@]5(C)CC[C@H](OC(=O)CC(C)(C)C(=O)O)C(C)(C)[C@@H]5CC[C@]43C)[C@@H]12	180 nM	11300 nM	63

The remaining compounds from weak to strong by EC50 [2], led by results:

EC50 [2]	Structure (SMILES)	IC50 (MT4)	selectivity ratio [1]
1210 nM	Cc1cn([C@H]2C[C@H](N=[N+]=[N-])C(COC(=O)CC(C)(C)CC(=O)OC[C@]34CC[C@@H](C(C)C)[C@@H]3[C@H]3CC[C@@H]5[C@@]6(C)CC[C@H](OC(=O)CCCC(=O)O)C(C)(C)[C@@H]6CC[C@@]5(C)[C@]3(C)CC4)O2)c(=O)[nH]c1=O (some centres not stated)	8500 nM	7
360 nM	Cc1cn([C@H]2C[C@H](N=[N+]=[N-])C(COC(=O)CC(C)(C)CC(=O)OC[C@]34CC[C@@H](C(C)C)[C@@H]3[C@H]3CC[C@@H]5[C@@]6(C)CC[C@H](OC(=O)CC(C)(C)CC(=O)O)C(C)(C)[C@@H]6CC[C@@]5(C)[C@]3(C)CC4)O2)c(=O)[nH]c1=O (some centres not stated)	9800 nM	27
290 nM	Cc1cn([C@H]2C[C@H](N=[N+]=[N-])[C@@H](COC(=O)CC(C)(C)CC(=O)OC[C@]34CC[C@@H](C(C)C)[C@@H]3[C@H]3CC[C@@H]5[C@@]6(C)CC[C@H](OC(=O)CC(C)(C)C(=O)O)C(C)(C)[C@@H]6CC[C@@]5(C)[C@]3(C)CC4)O2)c(=O)[nH]c1=O	9000 nM	31
260 nM	Cc1cn([C@H]2C[C@H](N=[N+]=[N-])[C@@H](COC(=O)C(C)(C)CC(=O)OC[C@]34CC[C@@H](C(C)C)[C@@H]3[C@H]3CC[C@@H]5[C@@]6(C)CC[C@H](OC(=O)CCCC(=O)O)C(C)(C)[C@@H]6CC[C@@]5(C)[C@]3(C)CC4)O2)c(=O)[nH]c1=O	7200 nM	28
98 nM	C=C(C)[C@@H]1CC[C@]2(COC(=O)CC(C)(C)C(=O)OC[C@H]3O[C@@H](n4cc(C)c(=O)[nH]c4=O)C[C@@H]3N=[N+]=[N-])CC[C@]3(C)[C@H](CC[C@@H]4[C@@]5(C)CC[C@H](OC(=O)CC(C)(C)C(=O)O)C(C)(C)[C@@H]5CC[C@]43C)[C@@H]12	7000 nM	71
93 nM	Cc1cn([C@H]2C[C@H](N=[N+]=[N-])C(COC(=O)CCCC(=O)OC[C@]34CC[C@@H](C(C)C)[C@@H]3[C@H]3CC[C@@H]5[C@@]6(C)CC[C@H](OC(=O)CCCC(=O)O)C(C)(C)[C@@H]6CC[C@@]5(C)[C@]3(C)CC4)O2)c(=O)[nH]c1=O (some centres not stated)	9000 nM	97
63 nM	C=C(C)[C@@H]1CC[C@]2(COC(=O)CC(C)(C)CC(=O)OC[C@H]3O[C@@H](n4cc(C)c(=O)[nH]c4=O)C[C@@H]3N=[N+]=[N-])CC[C@]3(C)[C@H](CC[C@@H]4[C@@]5(C)CC[C@H](OC(=O)CC(C)(C)C(=O)O)C(C)(C)[C@@H]5CC[C@]43C)[C@@H]12	8100 nM	129
56 nM	Cc1cn([C@H]2C[C@H](N=[N+]=[N-])[C@@H](COC(=O)CC(C)(C)C(=O)OC[C@]34CC[C@@H](C(C)C)[C@@H]3[C@H]3CC[C@@H]5[C@@]6(C)CC[C@H](OC(=O)CC(C)(C)C(=O)O)C(C)(C)[C@@H]6CC[C@@]5(C)[C@]3(C)CC4)O2)c(=O)[nH]c1=O	7700 nM	138
45 nM	C=C(C)[C@@H]1CC[C@]2(COC(=O)CCC(=O)OC[C@H]3O[C@@H](n4cc(C)c(=O)[nH]c4=O)C[C@@H]3N=[N+]=[N-])CC[C@]3(C)[C@H](CC[C@@H]4[C@@]5(C)CC[C@H](OC(=O)CC(C)(C)C(=O)O)C(C)(C)[C@@H]5CC[C@]43C)[C@@H]12	7100 nM	158
